# In PMC2114617 (The Journal of Cell Biology, 1986):
# Columns and labels:
# [1] = test system: B16-F10 melanoma cells; experiment: Inhibition of B16-F10 melanoma cell spreading on fibronectin; format: cell-based, murine; details: data not shown
# In short: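 Wells coated 60 min at room temperature with human plasma fibronectin (4 μg/ml) in PBS+, then blocked 30 min with heat-denatured BSA. Test peptide in PBS+ was added, with or without 5 μg/ml mAb333. Cells were fixed and %-spread scored by phase contrast (300 cells/well).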
# [2] = test system: B16-F10 melanoma cells; experiment: Inhibition of B16-F10 melanoma cell spreading on CS5; format: cell-based, murine; details: CS5 substrate; data not shown
# [3] = test system: BHK fibroblasts; experiment: Spreading of BHK fibroblasts on fibronectin or its tryptic fragments; format: cell-based, hamster; details: substrate-coated protein
# In short: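 Wells were coated 60 min at room temperature with human plasma fibronectin or its purified tryptic fragments (90-98% pure), with coating levels expressed in nM. Wells were blocked with heat-denatured BSA.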
Substance,Inhibition of B16-F10 spreading on fibronectin at concentrations up to 1 mg/ml [1],further results
Arg- Asp [RD],completely inactive,
Arg-Gly-Pro-Phe-Pro-lle [RGPFPI],completely inactive,
GRGD,,Inhibition of B16-F10 spreading on CS5 [2]: highly inhibitory
Gly-His-Lys [GHK],completely inactive,
SDGR,,Inhibition of B16-F10 spreading on CS5 [2]: more active than GRGDS
Thr-Lys-Pro- Arg [TKPR],completely inactive,
fibronectin,,Spreading of BHK cells on fibronectin and fragments [3]: spread equally well
heparin,no detectable effect,
"insulin A chain: Insulin A chain from Sigma Chemical Co., peptide unrelated to RGDS",completely inactive,
